A selection: hits, their analogues and other compounds. The true share with any hit is near 1.3%.
TDP2 absorb: blocks human TDP2 phosphodiesterase activity | recombinant TDP2, T5PNP hydrolysis, p-nitrophenol absorbance 415 nm | inhibition, % at 12.8 µM | 370,000 compounds, 0.34% hits | AID 720702;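 active = inhibition above the mean of all tested compounds plus 3 SD, set per campaign, cut at about 25% in these data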
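Incubation: 2 h at 37 °C; Test system: recombinant human TDP2; Quantity: enzyme 120 nM; Read-out basis: percent inhibition; Medium: 50 mM Tris-HCl pH 7.5 with Mg2+, KCl, DTT, BSA; Repeats: single replicate; Compound: 12.8 µM single point, 1% DMSO; Signal: epi absorbance; Reagent: 5 mM T5PNP chromogenic substrate; Benchmarks: no-enzyme high, DMSO-plus-enzyme low.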
LEDGF integ inh: blocks HIV-1 LEDGF/p75-dependent DNA integration; TR-FRET IN-LEDGF/p75 DNA integration, Eu/Cy5; inhibition, % at 3.7 µM; 370,000 compounds, 0.64% hits; AID 743269;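 active = inhibition above the screen-wide mean plus 3 SD, cut at about 13% in these data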;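 also: signal is the Cy5 over europium emission ratio at 671 and 618 nm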
ASAP1 GAP inh: blocks human ASAP1-stimulated Arf1 GTP hydrolysis; GDP FP detection; inhibition, % at 16.5 µM; AID 624377; 360,000 compounds, 0.19% hits; in the data active = inhibition above about 25%
Target sequence (Q9ULH1 325-724 limits assumed): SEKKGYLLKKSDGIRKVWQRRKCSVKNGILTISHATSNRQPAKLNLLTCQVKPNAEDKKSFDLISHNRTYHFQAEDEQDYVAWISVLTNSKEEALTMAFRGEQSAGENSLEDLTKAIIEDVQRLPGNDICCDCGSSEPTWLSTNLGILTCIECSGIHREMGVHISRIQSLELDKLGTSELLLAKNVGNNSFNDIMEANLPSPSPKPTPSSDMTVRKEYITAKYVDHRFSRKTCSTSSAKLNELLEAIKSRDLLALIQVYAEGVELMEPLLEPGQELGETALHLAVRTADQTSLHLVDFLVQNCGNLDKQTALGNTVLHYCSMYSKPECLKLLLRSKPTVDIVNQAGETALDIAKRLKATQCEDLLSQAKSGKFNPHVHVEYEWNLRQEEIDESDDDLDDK
ARFGAP1 inhibitor: rat ARFGAP1 inhibition; Q62848; Arfgap1-stimulated ARF1 GTP hydrolysis, GDP FP detection; inhibition, % at 16.5 µM; 360,000 compounds, 0.26% hits; AID 651572;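 active = inhibition above a per-plate limit, mean inhibition of low control wells plus 3 SD, cut at about 25% in these data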
Target sequence (Q62848 1-136 limits assumed): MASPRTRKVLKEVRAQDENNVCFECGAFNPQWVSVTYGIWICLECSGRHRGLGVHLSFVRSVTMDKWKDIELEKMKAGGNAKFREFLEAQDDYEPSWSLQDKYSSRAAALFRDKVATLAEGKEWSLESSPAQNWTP
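Assay system: Rat Arfgap1 GAP domain (His6, aa 1-136), purified enzyme | Buffer or medium: HEPES 25 mM pH 7.5, NaCl 150 mM, MgCl2, DTT | Schedule: GTP hydrolysis reaction 2 h at 25 °C | Signal: FP of antibody-bound GDP Alexa 633 tracer, ex 620/em 688 nm | Measure: Percent inhibition of Arfgap1-stimulated GTP hydrolysis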
Casp6 inh: inhibitors of human caspase-6; inhibition, % at 12.5 µM; AID 686996; purified caspase-6, Z-VEID-R110 cleavage fluorescence; P55212; 350,000 compounds, 0.53% hits;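 active = mean inhibition across replicates at least about 35%, with every replicate also reaching that limit, limit read from the data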
Hits are given with their value; i = inactive; nt = not tested or not shown.

SMILES | TDP2 absorb | LEDGF integ inh | ASAP1 GAP inh | ARFGAP1 inhibitor | Casp6 inh
CCOCCCNC(=O)C1c2ccccc2Oc2ccccc21 | i | i | i | i | 41
Cc1ccc(C(=O)N/N=C\c2ccc(OC(=O)c3cccc(F)c3)cc2)cn1 | i | i | i | i | 47
O=C(O)CN1C(=O)/C(=C\c2cc(Br)ccc2OCc2ccc(Cl)cc2Cl)SC1=S | nt | nt | nt | nt | 86
COC(=O)c1ccc(OC(=O)/C=C/c2ccco2)cc1 | i | i | i | i | 35.8
O=C(Cc1ccccn1)NCC[C@@H]1CC[C@@H](NC(=O)c2ccccc2F)[C@H](CO)O1 | nt | nt | nt | nt | 35
O=C(COC(=O)c1cccc(S(=O)(=O)N2CCCC2)c1)c1ccc(F)cc1 | i | i | i | i | i
CCCc1nc2ccccc2c(C(=O)OCC(=O)Nc2cccc(S(=O)(=O)N3CCOCC3)c2)c1CC | i | i | i | 28 | nt
O=c1c2ccccc2c(=O)n(-c2ccccc2)n1CCCCBr | i | i | i | i | i
CS(=O)(=O)N1CCN(c2ccccc2NC(=O)CSc2nnc(-c3ccco3)o2)CC1 | i | i | i | i | nt
O=C(N/N=C1\C/C(=N\NC(=O)c2ccncc2)c2ccccc21)c1ccncc1 | i | i | i | i | 90
COc1cc(CNC(C)c2ccccc2)c(Br)cc1OCC(N)=O (stereo unspecified) | i | i | i | i | 80
COC(=O)[C@]1(Cc2ccccc2)N[C@H](c2ccc(-c3ccc(F)cc3)cc2)[C@@H]2C(=O)N(C)C(=O)[C@@H]21 | i | i | i | i | i
CCC(COC(=O)c1ccccc1)Oc1cc(NCc2ccccc2)c2ncn(C(C)C)c2c1 (stereo unspecified) | 36 | i | i | i | nt
C/C(C/C(C)=C1/SC(=S)NC1=O)=C1\SC(=S)NC1=O | i | 20.5 | i | i | nt
COc1ccc2c(C)cc(SCC(=O)Nc3nsc(-c4ccc(C)cc4)n3)nc2c1 | i | i | i | i | 49
Cc1ccc(NC(=O)c2ocnc2C)cc1Cl | nt | nt | nt | nt | 59
O=C(O)c1cc(O)c2c(c1)[C@@H]([C@H]1c3cc(C(=O)O)cc(O)c3C(=O)c3c(O[C@@H]4O[C@H](CO)[C@@H](O)[C@H](O)[C@H]4O)cccc31)c1cccc(OC3O[C@H](CO)[C@@H](O)[C@H](O)[C@H]3O)c1C2=O (stereo partly specified) | i | 74.0 | i | i | 90.8
O=C1NC(c2ccccc2)=N/C1=C/c1ccco1 | i | i | i | i | 39
CC(=O)Oc1ccc(NC(=O)Cc2ccccc2)c(C(=O)O)c1 | i | i | i | i | i
O=C1OC(c2cccs2)=N/C1=C\c1ccc(-c2ccccc2Cl)o1 | i | i | i | i | i
Cc1ccc(S(=O)(=O)N(C)C[C@H]2Oc3ccc(N(C)C)cc3C(=O)N([C@H](C)CO)C[C@@H]2C)cc1 | nt | nt | nt | nt | i
Cc1ccc(C)c2[nH]c(=O)c(CN(Cc3ccc4c(c3)OCO4)Cc3nnnn3Cc3ccco3)cc12 | i | 18 | i | i | nt
C=CCNC(=O)CC(C)C(CCCCC)C(=O)O (stereo unspecified) | i | i | i | i | nt
CC(=O)C1=C(C)N(Cc2ccco2)C(=O)C1(NC(=O)C1CCCCC1)C(F)(F)F (stereo unspecified) | i | i | i | i | nt
NC(=N\N=Cc1ccccc1)/C(N)=N/N=Cc1ccccc1 | i | i | i | i | i
SMILES | TDP2 absorb | LEDGF integ inh | ASAP1 GAP inh | ARFGAP1 inhibitor | Casp6 inh
N#Cc1ccccc1CN1C(=O)S/C(=C/c2cccn2-c2ccc(C(=O)O)cc2)C1=O | i | i | i | i | nt
CC1(C)OC(=O)C(=Cc2ccc(-c3ccc(S(N)(=O)=O)cc3)o2)C(=O)O1 | i | i | i | i | 53
COc1ccc(Cc2nnc(NC(=O)C3CC(=O)N(c4ccc(OC)cc4)C3)s2)cc1 (stereo unspecified) | i | i | i | i | i
O=C(Cc1ccccc1)NN1C(=O)/C(=C/c2ccccc2C(=O)O)SC1=S | i | i | i | i | 62
O=C(Nc1cccc(Cl)c1)c1cccc(N2C(=O)C3CC=CCC3C2=O)c1 (stereo unspecified) | i | i | i | i | 35.5
C=CCn1c(SCC(=O)N(C)C2CCCCC2)nnc1C1CC1 | i | i | i | i | i
O=C1C=C(Nc2ccccc2)C(=O)c2ccccc21 | i | i | i | i | i
CCC(=O)c1ccc(N2CCN(C(=O)c3ccccc3)CC2)c(F)c1 | i | i | i | i | 88
CC(=O)N1CCc2c(sc(NC(=O)c3ccc([N+](=O)[O-])o3)c2C#N)C1 | i | i | i | i | 38
COc1ccccc1NC(=O)C(=N\O)/C(C)=N/O | i | i | i | i | 39
Cc1ccc([N+](=O)[O-])cc1NC(=O)Cc1ccc(F)cc1 | i | i | i | i | i
NC(=N\N=Cc1ccco1)/C(N)=N/N=Cc1ccco1 | i | i | i | i | 62
O=C(Cn1cncn1)NCCCc1ccccc1 | i | i | i | i | 75
COc1ccc2c(CN(C)c3ccccc3)cc(=O)oc2c1 | i | i | i | i | i
COc1ccc(OCc2nn3c(-c4ccco4)nnc3s2)cc1 | i | i | i | i | nt
C[C@H]1CN([C@@H](C)CO)C(=O)c2cc(NS(=O)(=O)c3ccc(F)cc3)ccc2O[C@H]1CN(C)Cc1ccc2c(c1)OCO2 | nt | nt | nt | nt | i
O=C1OC(/C=C/c2ccccc2)=NC/1=C/C=C/c1ccccc1 | i | i | i | i | nt
C[C@H]1c2cccc(O)c2C(=O)C2C(=O)C3(O)C(=O)C(C(N)=O)C(=O)[C@@H](N(C)C)[C@@H]3[C@@H](O)[C@@H]21 (stereo partly specified) | i | i | i | i | i
CCOC(=O)COc1ccc(Br)cc1/C=C/c1[nH]c(=O)[nH]c(=O)c1[N+](=O)[O-] | i | i | i | i | 40
NCC[C@@H]1CC[C@H](NC(=O)c2ccccc2F)[C@@H](CO)O1 | nt | nt | nt | nt | 39
COc1ccc(/C=C2\Sc3ccc(C(=O)N4CCN(Cc5ccccc5)CC4)cc3N(C)C2=O)cc1OC | i | i | i | i | i
CCCCOc1ccc(C(=O)NCC(=O)NCc2ccccn2)cc1 | i | i | i | i | i
Cc1ccc([N+](=O)[O-])cc1S(=O)(=O)Nc1ccc(C(=O)N2CCN(C(=O)c3ccco3)CC2)cc1 | i | i | i | i | 54
COc1ccc(-n2c(C)c(C(C)=O)c(C(C)=O)c2C)cc1 | i | i | i | i | 38.7
COc1nc(C)c2cc(C)oc2n1 | i | i | i | i | 51
SMILES | TDP2 absorb | LEDGF integ inh | ASAP1 GAP inh | ARFGAP1 inhibitor | Casp6 inh
C=CCN1CCN(C(CC(C)C)c2nnnn2CCOC)CC1 (stereo unspecified) | i | i | i | i | nt
CC1CCCCC1NC(=O)COC(=O)c1c2c(nc3ccccc13)/C(=C\c1ccco1)CC2 (stereo unspecified) | i | 27.2 | i | i | i
O=C1C(=Cc2cn(-c3ccccc3)nc2-c2ccc(OCc3ccc(Cl)cc3)cc2)SC(=S)N1CCS(=O)(=O)O | i | i | i | i | 46
CCCCCCCCCC[n+]1cccc2c3ccccc3ccc21 | i | i | i | i | i
O=C(O)CCN1CC2([N+](=O)[O-])C=CC(=O)C([N+](=O)[O-])(C1)C2CC(=O)c1ccccc1 (stereo unspecified) | i | i | i | i | 42.9
COc1ccc(C(=O)Nc2sc3c(c2C#N)CCN(C(C)=O)C3)cc1 | i | i | i | i | i
O=C(O)CN1C(=O)/C(=C\c2ccccc2OCc2ccc(Cl)cc2)SC1=S | i | i | i | i | i

Screening data from PubChem.
